Compound activity from PubChem BioAssay.
UPR CHOP act – activators of apoptotic arm of unfolded protein response (CHOP) | CHO-CHOP luciferase reporter, UPR activation, luminescence; percent of tunicamycin response over DMSO baseline | activation, % at 10 µM | 0.34% of 330,000 active | AID 449763;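 active = at 10 µM dose, activation of 40% or more, normalized to positive control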;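 also: 100% = tunicamycin at 10 µg/mL and 0% = DMSO alone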
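Assay system: CHO cells with stable CHOP pathway luciferase reporter; Buffer or medium: F12 plus 10% serum; Times: 16-18 h cell attachment, then 6 h compound exposure, 37 °C; Signal: luciferase luminescence; Read-out basis: percent activation relative to tunicamycin control; Control set: tunicamycin high control, DMSO low control.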
MDM2 E3 inh – inhibitors of human Mdm2 E3 ubiquitin ligase. 0.11% of 210,000 active. cell-based MDM2 ubiquitination luciferase reporter, 2 h; 0 = plate control, 100 = twice control, blank-subtracted. Q00987. signal enhancement, % at 5 µM;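 active = signal enhancement of 30% or more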;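 also: luminescence tracks abundance of the self-degrading MDM2-luciferase fusion protein; higher signal means inhibition of MDM2 E3 ligase activity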
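System: stable MDM2–luciferase fusion reporter cells / Input: 2000 cells seeded into each well / Schedule: 4 h settle plus 2 h compound, 37 °C / Compound: single-point 5 µM / Buffer or medium: cells held in DMEM / Benchmarks: control and blank well means / Evaluation: percent signal gain over controls, blank-subtracted / Measured by: luciferase luminescence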
Dynein cargo inh – dynein cargo transport inhibition | 0.47% of 220,000 active | z-score, hits read low | 3617.4 mouse cells, GR-EGFP nuclear translocation imaging; test concentration mostly 20 µM; stimulated with dexamethasone, 1 µM; stronger effect = lower value;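 active = plate z-score of nuclear minus cytoplasmic receptor signal below a set negative limit, without overly bright fluorescence or cell loss, cut at about -3.5 in these data, passing the limit was not always enough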;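 also: z-score of nuclear minus cytoplasmic ring GR-EGFP intensity difference per well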
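medium = tetracycline-free induction medium containing charcoal-stripped FBS | also added = 1.0 µM final dexamethasone stimulus | schedule = 48 h induction, 1 h compound, 30 min dex at 37 °C | technique = fixed, Hoechst-stained cells imaged at 10x for EGFP | measure = GR-EGFP nuclear translocation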
Mdm2 MdmX PPI – disrupts the human Mdm2-MdmX interaction; AID 485346; inhibition, % at 8 µM; SaOS-2 split-luciferase Mdm2/MdmX complementation, luminescence; 3% of 330,000 active; O15151+Q00987;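 active = inhibition of at least 50% at 8 µM in the primary screen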
UPR XBP1 act – adaptive UPR (XBP1) activation. 0.33% of 330,000 active. CHO-XBP1 luciferase reporter, IRE1-XBP1 UPR activation, luminescence; percent of tunicamycin response, DMSO as zero. activation, % at 20 µM. AID 463104;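 active = versus positive control, 20 µM dose yields 30% or more activation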;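 also: 100% = tunicamycin at 10 µg/mL and 0% = DMSO only wells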
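Test system: CHO-XBP1 luciferase reporter cells | Buffer or medium: Serum-containing F12 medium, 10% FBS | Schedule: 6 h compound exposure at 37 °C, 5% CO2 | Detection: Steady-Glo luciferase glow luminescence, 10 min after reagent addition | Read-out basis: Activation, % of tunicamycin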
Beta2AR agonist – agonists of human beta-2 adrenergic receptor inducing internalization; 0.43% of 340,000 active; response, % (concentration not given with the values); Am2.2-beta2AR cells, FAP receptor internalization, flow cytometry; P07550;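 active = response above a set limit, near 3 SD of response in nonfluorescent compounds, cut at about 42% in these data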
Target sequence (P07550 whole entry, looked up): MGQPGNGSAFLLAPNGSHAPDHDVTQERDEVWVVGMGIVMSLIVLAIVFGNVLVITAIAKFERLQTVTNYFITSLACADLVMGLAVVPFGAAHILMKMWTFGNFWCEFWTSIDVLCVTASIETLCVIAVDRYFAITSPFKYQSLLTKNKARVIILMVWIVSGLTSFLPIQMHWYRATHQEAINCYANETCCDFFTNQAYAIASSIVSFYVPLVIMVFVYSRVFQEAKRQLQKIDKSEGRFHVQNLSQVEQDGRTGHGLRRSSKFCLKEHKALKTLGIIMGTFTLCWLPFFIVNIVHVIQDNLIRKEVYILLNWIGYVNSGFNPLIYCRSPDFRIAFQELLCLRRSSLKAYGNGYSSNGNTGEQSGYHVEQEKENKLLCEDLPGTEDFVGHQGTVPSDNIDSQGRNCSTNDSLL
Mdm2 MdmX conf – confirmation of human Mdm2/MdmX interaction inhibitors | 55% of 10,000 active | shares compounds with Mdm2 MdmX PPI | Mdm2-MdmX binding, luminescent assay | inhibition, % at 8 µM; in the data active = inhibition above about 40%
Full FLuc ctr – counter-screen for Mdm2/MdmX inhibitors: full-length luciferase; 77% of 6,200 active; SaOS-2 full-length luciferase counterscreen, luminescence; shares compounds with Mdm2 MdmX PPI; inhibition, % at 8 µM; AID 504607;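 active = mean inhibition at 8 µM reaching about 37%, which flags the compound as non-specific, limit read from the data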;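 also: p53-null SaOS-2 cells with luciferase driven by a doxycycline-inducible promoter; compound on cells about two nights before reading with doxycycline added after day one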
* = called active by the depositor; . = not tested or not shown. Only some compounds are listed: those with a hit (about 3.7% of all), similar ones and a draw of the others.

SMILES | UPR CHOP act | MDM2 E3 inh | Dynein cargo inh | Mdm2 MdmX PPI | UPR XBP1 act | Beta2AR agonist | Mdm2 MdmX conf | Full FLuc ctr
COc1ccc(N(CC(=O)NCc2ccc(F)cc2)C(=O)c2snc(C(N)=O)c2N)cc1 | -2 | . | . | -3 | -4 | 3 | . | .
O=C(NC1CC2CCCC(C1)N2C(=O)Nc1ccc(Cl)c(C(F)(F)F)c1)C1CC1 (centres undefined) | -2 | -9 | -1.1 | 8 | -2 | 3 | . | .
Oc1c(Cl)cc(Cl)cc1C=Nc1ccc(Br)cc1 | -1 | -8 | -0.74 | 92* | 1 | 11 | 52* | 60*
Cc1c(C(=O)N/N=C/c2ccc(N(C)C)cc2)[nH]c2ccc(Cl)cc12 | -1 | -2 | 0.67 | 65* | 25 | 5 | 51* | 69*
COc1cc(Cn2nnc3ccccc32)cc(Br)c1O | 3 | . | . | -9 | 0 | 1 | . | .
CCc1nc2ccc(C(=O)N3CCN(c4cccc(OC)c4)CC3)cc2nc1CC | 0 | . | . | 64* | 4 | -2 | 39 | 63*
COc1ccc(Cl)cc1NC(=O)c1nnn(CC(=O)Nc2cc(C)cc(C)c2)c1N | 0 | . | . | 94* | -2 | 8 | 57* | 55*
CC(Oc1ccccc1F)C(=O)Nc1ccc2ccccc2c1 (centres undefined) | 1 | -3 | 0.095 | 68* | 2 | 0 | 63* | 66*
NS(=O)(=O)c1cccc(NC(=O)c2cccc(-c3ccc(O)cc3)c2)c1 | 2 | . | . | 64* | 0 | -2 | 30 | .
O=S(=O)(c1cccc(NC(=S)N2CCN(c3cccc(Cl)c3)CC2)c1)C(F)F | -3 | -10 | -0.87 | 52* | 0 | 2 | 15 | .
COC(=O)[C@]1(Cc2ccccc2)N[C@H](c2ccc(-c3cccc(Cl)c3)cc2)[C@@H]2C(=O)N(C)C(=O)[C@@H]21 | 3 | . | . | 55* | 0 | 1 | 36 | 74*
COc1cccc2c1C(=O)c1c(O)c3c(c(O)c1C2=O)C[C@@](O)(C(C)=O)C[C@@H]3O[C@H]1C[C@H](N)[C@H](O)[C@H](C)O1 | . | . | 2.1 | . | . | -108 | . | .
CC(=O)N/C(=N\c1nc(C)cc(C)n1)Nc1ccc2ccccc2c1 | 1 | . | . | 74* | -4 | -6 | 72* | 62*
C[C@H](CO)N1C[C@H](C)[C@@H](CN(C)S(=O)(=O)c2ccc(F)cc2)Oc2c(NS(=O)(=O)c3ccc(F)cc3)cccc2C1=O | 1 | . | . | 18 | -1 | 2 | . | .
Fc1ccc(-n2cc(-c3ccccc3)c3c(N4CCOCC4)ncnc32)cc1 | 0 | -18 | -0.29 | 63* | 0 | 13 | 59* | 67*
CCN(CC)c1ccc(/C=N/NC(=O)CNC(=O)C2COc3ccccc3O2)c(O)c1 (centres undefined) | -2 | . | . | 77* | -4 | 15 | 76* | 22
COc1ccc2cc(C3CC(c4cccs4)=NN3C(C)=O)c(Cl)nc2c1 (centres undefined) | 0 | . | 0.8 | 55* | 1 | 6 | 3 | .
O=[N+]([O-])c1ccc(/C=N/Nc2ccnc3cc(Cl)ccc23)o1 | 5 | . | . | 18 | 1 | -20 | . | .
O=C1/C(=C\c2cccc(O)c2O)SC(=S)N1Cc1ccccc1 | 15 | . | . | 72* | 5 | -57 | 57* | 34
COc1ccc(NC(=O)CN2CCN(C3c4ccccc4-c4ccccc43)CC2)c(OC)c1 | 6 | 2 | 0.31 | 94* | -4 | -10 | 21 | .
Oc1c(Br)cccc1/C=N/c1ncn[nH]1 | 0 | . | . | -11 | 1 | 1 | . | .
O=C(COC(=O)CCc1nc2ccccc2c(=O)[nH]1)Nc1ccccc1OC(F)F | 1 | . | . | 21 | -3 | 2 | . | .
O=C(Nc1nnc(-c2ccccc2SCc2ccccc2)s1)Nc1ccccc1F | 4 | 1 | 0.82 | 76* | 2 | 1 | 17 | .
C[C@H](NC(=O)c1[nH]cnc1C(=O)Nc1ccc(Cl)cc1)c1ccccc1 | 3 | . | . | 61* | 0 | -10 | 29 | 68*
O=C(CCN1C(=O)/C(=C/c2ccccc2F)SC1=S)NC1C=CS(=O)(=O)C1 (centres undefined) | 2 | . | . | 19 | -6 | -2 | . | .
SMILES | UPR CHOP act | MDM2 E3 inh | Dynein cargo inh | Mdm2 MdmX PPI | UPR XBP1 act | Beta2AR agonist | Mdm2 MdmX conf | Full FLuc ctr
CCc1ccc(O)c(CNCCNCc2cc(CC)ccc2O)c1 | 1 | . | . | 72* | -2 | 27 | 37 | .
COc1cc2ccccc2cc1C(=O)NNC(=O)c1ccccc1O | -1 | . | . | 56* | -2 | -2 | 48* | 40*
C=CC[C@H](CC(=O)N(CCO)Cc1ccccc1)C(=O)N[C@H](COC(=O)[C@@H](CC=C)Cc1ccc(F)cc1)Cc1ccccc1 | 10 | . | . | 71* | 0 | 19 | 27 | .
CC(C)C[C@H](NC(=O)c1nc[nH]c1C(=O)NC(c1ccccc1)c1ccccc1)C(=O)OCc1ccccc1 | 4 | . | 2.2 | 51* | 1 | -2 | 11 | .
O=C(O)c1ccc(S(=O)(=O)/N=C2\C=C(Nc3ccccc3F)C(=O)c3ccccc32)cc1 | 19 | . | . | 72* | 6 | 24 | 65* | 5
COc1ccc(-c2nnc(SCc3nc4ccccc4c(=O)[nH]3)o2)cc1 | 1 | -9 | -0.45 | 73* | 1 | 6 | 58* | 105*
COc1ccc(-c2cc(-c3cccs3)c(C#N)c(SCC(=O)NCc3ccco3)n2)cc1 | 3 | -5 | 0.95 | 56* | 6 | -2 | 70* | 52*
COc1ccc(-c2nc(NC(=O)C3CCN(c4nc5ccccc5o4)CC3)sc2C)cc1 | 0 | -2 | 0.26 | 51* | -1 | 4 | 29 | .
Cc1nc(Cl)c(Cl)n1CCOc1ccccc1 | 0 | -5 | -0.18 | 1 | 2 | 2 | . | .
COc1nc(N/N=C/c2ccc(-c3ccccc3[N+](=O)[O-])o2)nc(N2CCOCC2)n1 | 9 | 0 | -0.51 | -30 | 2 | 19 | . | .
O=C1CC(=O)Nc2cc(S(=O)(=O)Nc3cccc(C(F)(F)F)c3)ccc2N1 | 0 | . | . | 0 | 1 | 3 | . | .
CCn1c(=O)c(C(=O)Nc2ccccc2S(N)(=O)=O)c(O)c2ccccc21 | 6 | -14 | -0.096 | 56* | 1 | 15 | 3 | .
COC(=O)c1c(-c2ccc(OC)cc2)oc2ccccc12 | -3 | . | . | 17 | 2 | 1 | . | .
COc1ccc(CCNC(=O)c2ccc(S(=O)(=O)N3CCCCC3)cc2)cc1 | -1 | . | . | -20 | -2 | 8 | . | .
COc1ccc(/C=C/c2ccccc2)cc1[C@H]1[C@H]2C=CC[C@@H](C)[C@@H]2C(=O)N1Cc1ccccc1 | 4 | -9 | -0.1 | 50 | 2 | 0 | 22 | .
